Assay results from ChEMBL document CHEMBL1122201, “Carboxyimamidate, a low-molecular-weight polyelectrolyte with antitumor properties and low toxicity” (1982).
Where “and” joins values, the source holds several entries; their conditions need not be identical. Equal values may be shown once.

What was measured:
Mus musculus [1] = assay: Proportion of survivors was determined on the 60th day at a dose of 1200-1500 (mg/kg)/day; type: functional
Outline: (§1)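 Lewis lung carcinoma model in mice, groups of 10. Dosing daily on days 1-5, 1-8 or 1-10, ip or subcutaneous. Dose ranges pooled from nine independent experiments run at different levels. ILS is the percent increase in mean life span, excluding cures, over the mean of 3 or 4 untreated control groups of 10. Survivors scored at day 60.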

Mus musculus [2] = assay: Proportion of survivors was determined on the 60th day at a dose of 158-251 mg/kg/day; type: functional; outline: as §1
Mus musculus [3] = assay: Proportion of survivors was determined on the 60th day at a dose of 2400-2512 (mg/kg)/day; type: functional; outline: as §1
Mus musculus [4] = assay: Proportion of survivors was determined on the 60th day at a dose of 500-600 mg/kg/day; type: functional; outline: as §1
Mus musculus [5] = assay: Proportion of survivors was determined on the 60th day at a dose of 62-75 mg/kg/day; type: functional; outline: as §1
Mus musculus [6] = assay: Proportion of survivors was determined on the 60th day at a dose of 900-1000 mg/kg/day; type: functional; outline: as §1
Mus musculus [7] = species on record: Mus musculus; assay: Increase in mean life span was measured against ADJ-PC6 plasmacytoma cells; type: functional
Outline: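 10^6 Trypan blue-excluding cells implanted ip (P815 sc) in groups of 10 mice: B6D2F1 for L5178Y and P815, BALB/c for ADJ-PC6, C3H for Gardner. Drug given ip in sterile saline, 0.5 mL/mouse, at or below the maximally tolerated dose for the schedule. ILS excludes long-term tumor-free survivors. Animals held 60 days; Student's t test against untreated controls.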

Mus musculus [8] = species on record: Mus musculus; assay: Increase in mean life span was measured against B16 melanoma cells; type: functional
Mus musculus [9] = species on record: Mus musculus; assay: Increase in mean life span was measured against B16 melanoma cells carcinoma 26; type: functional
Mus musculus [10] = assay: Ratio of mean tumor volume of treated groups to that of the mean of total untreated controls in the subcutaneous Lewis Lung Carcinoma model at a dose of 100-125 (mg/kg)/day; type: functional
Outline: (§2)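 Mice bearing sc Lewis lung carcinoma (groups of 10) received the saline-dissolved agent daily on days 1-5, 1-8 or 1-10, ip or sc. Perpendicular tumor diameters were measured with vernier calipers on day 14, and volume was taken as 0.5 × length × width². T/C is treated mean volume over the mean of all untreated controls (3-4 groups of 10), pooled across experiments as mean ± SE.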

Mus musculus [11] = assay: Ratio of mean tumor volume of treated groups to that of the mean of total untreated controls in the subcutaneous Lewis Lung Carcinoma model at a dose of 1200-1500 mg/kg/day; type: functional; outline: as §2
Mus musculus [12] = assay: Ratio of mean tumor volume of treated groups to that of the mean of total untreated controls in the subcutaneous Lewis Lung Carcinoma model at a dose of 158-251 (mg/kg)/day; type: functional; outline: as §2
Mus musculus [13] = assay: Ratio of mean tumor volume of treated groups to that of the mean of total untreated controls in the subcutaneous Lewis Lung Carcinoma model at a dose of 2400-2512 (mg/kg)/day; type: functional; outline: as §2
Mus musculus [14] = assay: Ratio of mean tumor volume of treated groups to that of the mean of total untreated controls in the subcutaneous Lewis Lung Carcinoma model at a dose of 300-400 (mg/kg)/day; type: functional; outline: as §2
Mus musculus [15] = assay: Ratio of mean tumor volume of treated groups to that of the mean of total untreated controls in the subcutaneous Lewis Lung Carcinoma model at a dose of 500-600 (mg/kg)/day; type: functional; outline: as §2
Mus musculus [16] = assay: Ratio of mean tumor volume of treated groups to that of the mean of total untreated controls in the subcutaneous Lewis Lung Carcinoma model at a dose of 62-75 mg/kg/day; type: functional; outline: as §2
Mus musculus [17] = assay: Ratio of mean tumor volume of treated groups to that of the mean of total untreated controls in the subcutaneous Lewis Lung Carcinoma model at a dose of 900-1000 mg/kg/day; type: functional; outline: as §2
Mus musculus [18] = assay: Proportion of survivors was determined on the 60th day at a dose of 300-400 (mg/kg)/day; type: functional; outline: as §1
Mus musculus [19] = species on record: Mus musculus; assay: Tumor weight inhibition against colon carcinoma 38
Mus musculus [20] = species on record: Mus musculus; assay: Tumor weight inhibition against colon carcinoma 26
Mus musculus [21] = species on record: Mus musculus; assay: Tumor weight inhibition against B16 melanoma cells
Mus musculus [22] = species on record: Mus musculus; assay: Tumor weight inhibition against M5076 ovarian tumor
Mus musculus [23] = species on record: Mus musculus; assay: Tumor weight inhibition against P815 mastocytoma cells
[24] = test system: Walker carcinosarcoma 256 (Rattus norvegicus); assay: Tumor weight inhibition Walker carcinosarcoma cells against
Mus musculus [25] = species on record: Mus musculus; assay: Tumor weight inhibition against EMT6 mammary carcinoma cells
Mus musculus [26] = species on record: Mus musculus; assay: Tumor weight inhibition against Nettesheim lung carcinoma cells
Mus musculus [27] = species on record: Mus musculus; assay: Tumor weight inhibition against Madison 109 lung carcinoma cells
Rattus norvegicus = species on record: Rattus norvegicus; assay: Increase in mean life span was measured against Walker carcinosarcoma cells

Molecule CC(c1ccccc1)C1C(=O)NC(=O)C1CCC(C(N)=O)C(CCC(CC(=O)O)C(N)=O)C(=O)O.N.N (stereo not drawn) has a Proportion of survivors (Mus musculus [1]) of 0.21, a Proportion of survivors (Mus musculus [2]) of 0.04 and a Proportion of survivors (Mus musculus [3]) of 0.13. The Proportion of survivors (Mus musculus [4]) was 0.12, the Proportion of survivors (Mus musculus [5]) was 0.03 and the Proportion of survivors (Mus musculus [6]) was 0.21. The ILS (Mus musculus [7]) was 24%, the ILS (Mus musculus [8]) was 21% and 11% and the ILS (Mus musculus [9]) was 7%. The T/C (Mus musculus [10]) was 0.62, the T/C (Mus musculus [11]) was 0.16 and the T/C (Mus musculus [12]) was 0.58. It also gave a T/C (Mus musculus [13]) of 0.1, a T/C (Mus musculus [14]) of 0.4 and a T/C (Mus musculus [15]) of 0.32. It also gave a T/C (Mus musculus [16]) of 0.59, a T/C (Mus musculus [17]) of 0.17 and a Proportion of survivors (Mus musculus [18]) of 0.09. The TWI (Mus musculus [19]) was 44, the TWI (Mus musculus [20]) was 70 and the TWI (Mus musculus [21]) was 74. The TWI (Mus musculus [22]) was 89, the TWI (Mus musculus [23]) was 60 and 53 and the TWI [24] was 21. For the same molecule, the TWI (Mus musculus [25]) was 14, the TWI (Mus musculus [26]) was 39 and the TWI (Mus musculus [27]) was 67 and 78 and 50. It also gave an ILS (Rattus norvegicus) of 3%.
